The values that follow come from ChEMBL document CHEMBL1255440, “An antimicrobial peptide that targets DNA repair intermediates in vitro inhibits Salmonella growth within murine macrophages” (Antimicrob Agents Chemother, 2010).

Each structure is given as a SMILES string. Values after ≈ are worked out from the molar mass of the structure shown.

In data set [1] the test system is Salmonella typhimurium. As to the kind of experiment: Antibacterial activity against 10 MOI Salmonella enterica subsp. enterica serovar Typhimurium G785 transfected with SOS-inducible beta-galactosidase reporter infected in mouse J774A1 cells assessed as bacterial number at 50 uM after 4 hrs postinfection. In kind it is functional, J774.A1. Summed up:
(§1)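 J774A.1 cells infected at MOI 10 with sulA promoter-lacZ reporter strain G785 using the gentamicin-protection protocol, treated with peptide (DMSO vehicle controls) plus 15 μg/ml gentamicin for 4 or 24 h. Released bacteria were plated for colony counts in parallel, and were incubated with 33 μM C12FDG (with 0.2 mM EDTA) in LB for 2 h at 37°C. Flow cytometry gave % fluorescein-positive among LPS-antibody-positive particles; Wilcoxon exact test.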

Data set [2] relates to Salmonella typhimurium. The experiment in a line: Antibacterial activity against 10 MOI Salmonella enterica subsp. enterica serovar Typhimurium G785 transfected with SOS-inducible beta-galactosidase reporter infected in mouse J774A1 cells assessed as SOS induction at 50 uM after 4 hrs postinfection. In kind it is functional, J774.A1. An outline of the steps: as §1
Data set [3] deals with Salmonella typhimurium. The experiment in a line: Antibacterial activity against 10 MOI Salmonella enterica subsp. enterica serovar Typhimurium G785 transfected with SOS-inducible beta-galactosidase reporter infected in mouse J774A1 cells assessed as SOS induction at 100 uM after 4 hrs postinfection. In kind it is functional, J774.A1. An outline of the steps:
as §1

The test system of data set [4] is Salmonella typhimurium. The experiment in a line: Antibacterial activity against 10 MOI Salmonella enterica subsp. enterica serovar Typhimurium G785 transfected with SOS-inducible beta-galactosidase reporter infected in mouse J774A1 cells assessed as bacterial number at 50 uM after 24 hrs postinfection. The data set is classed as functional, J774.A1. Summed up:
as §1

For data set [5], the system named is Salmonella typhimurium. The experiment in a line: Antibacterial activity against 10 MOI Salmonella enterica subsp. enterica serovar Typhimurium G785 transfected with SOS-inducible beta-galactosidase reporter infected in mouse J774A1 cells assessed as bacterial number at 150 uM after 24 hrs postinfection. In kind it is functional, J774.A1. An outline of the steps:
as §1

The test system of data set [6] is Salmonella typhimurium. As to the kind of experiment: Antibacterial activity against 10 MOI Salmonella enterica subsp. enterica serovar Typhimurium G785 transfected with SOS-inducible beta-galactosidase reporter infected in mouse J774A1 cells assessed as SOS induction at 50 uM after 24 hrs postinfection. In kind it is functional, J774.A1. Summed up:
as §1

The test system of data set [7] is Salmonella typhimurium. The experiment in a line: Antibacterial activity against 10 MOI Salmonella enterica subsp. enterica serovar Typhimurium G785 transfected with SOS-inducible beta-galactosidase reporter infected in mouse J774A1 cells assessed as SOS induction at 100 uM after 24 hrs postinfection. In kind it is functional, J774.A1. Summed up:
as §1

For data set [8], the system named is Salmonella typhimurium. The experiment in a line: Antibacterial activity against 10 MOI Salmonella enterica subsp. enterica serovar Typhimurium G785 transfected with SOS-inducible beta-galactosidase reporter infected in mouse J774A1 cells assessed as SOS induction at 150 uM after 24 hrs postinfection. The data set is classed as functional, J774.A1. An outline of the steps:
as §1

For data set [9], the system named is J774.A1. The experiment in a line: Cytotoxicity against mouse J774A1 cells assessed as metabolic activity at 50 uM after 24 hrs by MTT assay. In kind it is ADME, cell-based. The conditions noted are these: j774.a1, 24 h. Summed up:
(§2)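 Cells seeded at 40,000/well in 96-well plates, overnight 37°C 5% CO2, then treated 24 h in fresh DMEM. MTT (4 mg/ml stock in PBS) added for up to 3 h. Formazan solubilized overnight at 37°C in SDS/dimethylformamide/acid lysis buffer, OD read at 575 nm. Paired t tests.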
(Formazan colour is commonly taken as a measure of viable cells.)

A short description of data set [10]: Cytotoxicity against mouse peritoneal macrophages assessed as increase in metabolic activity at 150 uM after 24 hrs by MTT assay. The data set is classed as ADME, cell-based. To be noted: peritoneal macrophage cell. Summed up:
as §2

The nature of data set [11]: Cytotoxicity against mouse J774A1 cells assessed as live cells at 50 uM by calcein AM assay. The data set is classed as cell-based, J774.A1. To be noted: read-out: Activity. An outline of the steps: (§3)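 Cells seeded at 300,000/well and allowed to adhere, then given fresh DMEM with or without peptide for 24 h. Cells trypsinized, stained with a mammalian Live/Dead viability/cytotoxicity kit and analyzed by flow cytometry. Wilcoxon exact test.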

The nature of data set [12]: Cytotoxicity against mouse peritoneal macrophages assessed as live cells at 150 uM by calcein AM assay. To be noted: read-out: Activity. The data set is classed as cell-based, Peritoneal macrophage cell. An outline of the steps: as §3
Data set [13] in a line: Cytotoxicity against mouse peritoneal macrophages assessed as dead cells at 100 uM by propidium iodide assay. The conditions noted are these: peritoneal macrophage cell. The data set is classed as cell-based. An outline of the steps:
as §3

For data set [14], the system named is J774.A1. As to the kind of experiment: Drug uptake in mouse J774A1 cells assessed as total peptide concentration at 50 uM after 5 hrs at 37 degC by HPLC analysis. The data set is classed as ADME, cell-based. The conditions noted are these: j774.a1, 5 h. An outline of the steps: (§4)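 J774A.1 cells were seeded at 300,000 per well and allowed to adhere for 24 h at 37°C in 5% CO2. Medium was replaced with DMEM containing unlabeled peptide, and cells were held at 37°C or 4°C. After three washes in ice-cold PBS, cells were lysed in NP-40 buffer and debris spun out. Reverse-phase HPLC was read at 280 nm. Peaks at 17.5 and 17.75 min were integrated against a standard curve. Intracellular mM was calculated from 300,000 cells at 1 pl each, using monomer mass.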

A short description of data set [15]: Drug uptake in mouse peritoneal macrophages assessed as dimer to monomer peptide ratio at 50 uM after 24 hrs at 37 degC by HPLC analysis. The data set is classed as ADME, cell-based. To be noted: peritoneal macrophage cell. An outline of the steps:
(§5)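 Macrophages were elicited in 8–12-week-old female BALB/c mice with 4% thioglycolate i.p. and harvested by lavage 4 days later. Cells were seeded at 300,000 per well for 24 h, then given unlabeled peptide in DMEM for 24 h at 37°C. Lysates were run on reverse-phase HPLC at A280. Monomer (17.5 min) and dimer (17.75 min) peak areas were compared with a standard curve. Concentration assumed 1 pl per cell; values are means of three determinations.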

A short description of data set [16]: Drug uptake in mouse peritoneal macrophages assessed as total peptide concentration at 50 uM after 24 hrs at 37 degC by HPLC analysis. The data set is classed as ADME, cell-based. The conditions noted are these: peritoneal macrophage cell. An outline of the steps:
as §5

Data set [17] deals with Salmonella typhimurium. As to the kind of experiment: Antibacterial activity against Salmonella enterica subsp. enterica serovar Typhimurium SDT1416. The data set is classed as functional. Summed up:
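MIC by NCCLS broth microdilution against GFP-expressing strain SDT1416.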

Data set [18] concerns J774.A1. The experiment in a line: Drug uptake in mouse J774A1 cells assessed as total peptide concentration at 50 uM after 5 hrs at 4 degC by HPLC analysis. The data set is classed as ADME, cell-based. To be noted: j774.a1, 5 h. An outline of the steps:
as §4

In data set [19] the test system is J774.A1. As to the kind of experiment: Drug uptake in mouse J774A1 cells assessed as total peptide concentration at 100 uM after 5 hrs at 4 degC by HPLC analysis. To be noted: j774.a1, 5 h. In kind it is ADME, cell-based. Summed up: (§6)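 J774A.1 cells were incubated with unlabeled peptide for 5 or 24 h at 37°C or 4°C, washed in ice-cold PBS and lysed with NP-40 buffer. Lysates were run on reverse-phase HPLC with an acetonitrile/0.1% TFA gradient and A280 fractions. Monomer (~17.5 min) and dimer (~17.75 min) peak areas were compared against a standard curve. Intracellular mM was calculated using 300,000 cells and 1 pl/cell, with concentration expressed as monomer mass.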

For data set [20], the system named is J774.A1. As to the kind of experiment: Drug uptake in mouse J774A1 cells assessed as total peptide concentration at 150 uM after 5 hrs at 4 degC by HPLC analysis. In kind it is ADME, cell-based. To be noted: j774.a1, 5 h. An outline of the steps: as §4
The subject of data set [21] is J774.A1. The experiment in a line: Drug uptake in mouse J774A1 cells assessed as dimer to monomer peptide ratio at 100 uM after 5 hrs at 4 degC by HPLC analysis. In kind it is ADME, cell-based. To be noted: j774.a1, 5 h. Summed up: as §6
The subject of data set [22] is Salmonella typhimurium. The experiment in a line: Antibacterial activity against 1 MOI Salmonella enterica subsp. enterica serovar Typhimurium infected in mouse peritoneal macrophages assessed as reduction in bacterial growth after 24 hrs. The data set is classed as functional, organism-based. An outline of the steps:
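J774A.1 cells or thioglycolate-elicited BALB/c peritoneal macrophages seeded at 200,000/well, overnight 37°C 5% CO2; infected with GFP strain SDT1416, 1 h invasion, washed, 1 h in DMEM with 15 μg/ml gentamicin. Then fresh DMEM plus 15 μg/ml gentamicin with or without peptide (DMSO vehicle) for 24 h at 37°C; macrophages lysed with 1% Triton X-100, plated on LB agar for CFU.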

As a reminder, the MIC is the least concentration at which growth counts as inhibited. `N=C(N)NCCC[C@@H](NC(=O)[C@@H](CS)NC(=O)[C@@H](Cc1ccc(O)cc1)NC(=O)[C@@H](Cc1c[nH]c2ccccc12)NC(=O)[C@@H](CCCNC(=N)N)NC(=O)[C@H](N)Cc1c[nH]c2ccccc12)C(=O)O`: the Activity in the data set on Salmonella typhimurium [1] was found to be 57.1%; in the data set with Salmonella typhimurium [2], 0.3%; in the data set on Salmonella typhimurium [3] it was 1.3%; with Salmonella typhimurium [4], 45.2%; in the data set with Salmonella typhimurium [5] it was 1.9%; in the data set with Salmonella typhimurium [6], 0.4%. In addition, the Activity with Salmonella typhimurium [7] was 16.5%; with Salmonella typhimurium [8] it was 28.4%; in the data set on J774.A1 [9], “Non-toxic”; in [10] it was 18%; in data set [13] it was 3.1%; in the data set with Salmonella typhimurium [22], “Dose-dependent effect”. The viability at 50 µM in data set [11] was 93%. The viability at 150 µM in data set [12] was 87.9%. Also, the Drug uptake is on record as 0.9 mM in the data set with J774.A1 [14]; 2.5 mM in data set [16]; 1.2 mM in the data set with J774.A1 [18]; 7.7 mM in the data set with J774.A1 [19]; 15.8 mM in the data set with J774.A1 [20]. Moreover, the Ratio in data set [15] is listed as 0.9; in the data set on J774.A1 [21], 2.7. This molecule registered an MIC against Salmonella typhimurium [17] of 64 µM (≈ 62 µg/mL).
